Test results taken from ChEMBL document CHEMBL1151968, “Ceramide and cerebrosides from the octocoral Sarcophyton ehrenbergi” (2009).
Calls of active or inactive are those of the source. The rule behind the calls is not given here.

How the values were obtained:
RAW264.7 [1] = assay: Antiinflammatory activity in mouse RAW264.7 cells assessed as reduction of LPS-induced COX2 protein level at 10 uM by immunoblot analysis relative to control; assay type: functional
How it was run: (§1)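 Murine RAW 264.7 macrophages stimulated with E. coli LPS (0.01 μg/mL) for 16 h with or without sample (10 μM). Lysates from cells washed in ice-cold PBS; equal protein run on SDS-PAGE, transferred to PVDF, probed with anti-iNOS or anti-COX-2 (1:1000, 180 min); β-actin blotted. Band intensity expressed relative to LPS-alone group (100%); mean ± SEM, n = 5.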

Klebsiella aerogenes = assay: Antibacterial activity against Enterobacter aerogenes ATCC 13048 at […]; assay type: functional, organism-based
How it was run: (§2)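 Agar-overlay disk diffusion. Strains grown in LB broth 24 h at 37 °C; 0.3 mL broth culture in 2.7 mL LB soft agar (0.7%) poured over LB hard agar (1.5%). 8 mm paper disks loaded with 10 μL of 2 μg/μL sample; ampicillin (5 μg/μL) positive control, solvent negative control. Plates incubated 37 °C, 24 h, then inhibition assessed.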

RAW264.7 [2] = assay: Antiinflammatory activity in mouse RAW264.7 cells assessed as reduction of LPS-induced iNOS protein level at 10 uM by immunoblot analysis relative to control; assay type: functional; design: scale not given: the % may be the effect or the level left; how it was run: as §1
Serratia marcescens = assay: Antibacterial activity against Serratia marcescens ATCC 25419 at […]; assay type: functional, organism-based; how it was run: as §2
Shigella sonnei = assay: Antibacterial activity against Shigella sonnei ATCC 11060 at […]; assay type: functional, organism-based; how it was run: as §2
[3] = tested on: Salmonella enterica subsp. enterica; assay: Antibacterial activity against Salmonella enteritidis ATCC 13076 at […]; assay type: functional, organism-based; conditions: Salmonella enterica subsp. enterica serovar Enteritidis; how it was run: as §2

SMILES	Activity (RAW264.7 [1])	Activity (Klebsiella aerogenes)	Activity (RAW264.7 [2])	Activity (Serratia marcescens)	Activity (Shigella sonnei)	Activity [3]
CCCCCCC/C=C/C(C)=C/CC/C=C/[C@@H](O)[C@H](CO[C@H]1O[C@H](CO)[C@@H](O)[C@H](O)[C@H]1O)NC(=O)[C@H](O)/C=C/CCCCCCCCCCCCCC [SARCOEHRENOSIDE A]	inactive	inactive	47.3%	inactive	inactive	inactive
CCCCCCCCCCCCC/C=C/[C@@H](O)[C@H](CO)NC(C)=O	77.2%	inactive	46.9%	inactive	inactive	inactive
CCCCCCCCCCCCCCCCCCC[C@@H](O)C(=O)N[C@@H](CO[C@@H]1O[C@H](CO)[C@@H](O)[C@H](O)[C@H]1O)[C@H](O)/C=C/CC/C=C(\C)CCCCCCCCC [SARCOEHRENOSIDE B]	inactive	inactive	46.5%	inactive	inactive	inactive
CCCCCCCCCCCCCC[C@@H](O)C(=O)N[C@@H](CO[C@@H]1O[C@H](CO)[C@@H](O)[C@H](O)[C@H]1O)[C@H](O)/C=C/CC/C=C(\C)CCCCCCCCC	64.3%	inactive	20.3%	inactive	inactive	inactive
O=C(/C=C/c1ccc(O)c(O)c1)OCCc1ccccc1 [CAFFEIC ACID PHENETHYL ESTER]	70.2%		1.5%			
CCCCCCCCCCCCCCCCCCCC[C@@H](O)C(=O)N[C@@H](CO[C@@H]1O[C@H](CO)[C@@H](O)[C@H](O)[C@H]1O)[C@H](O)/C=C/CC/C=C(\C)CCCCCCCCC		inactive		inactive	inactive	inactive
CCCCCCCCCCCCCCCCCC[C@@H](O)C(=O)N[C@@H](CO[C@@H]1O[C@H](CO)[C@@H](O)[C@H](O)[C@H]1O)[C@H](O)/C=C/CC/C=C(\C)CCCCCCCCC	inactive	inactive	25.8%	inactive	inactive	inactive
